# Test results taken from article PMC12214485 (Scientific Reports, 2025).
# Assay: DPPH free radical scavenging assay
# In short: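 Each well held test compound and DPPH (added as 150 µM solution, half the well volume), made up with methanol. Incubated 30 min at room temperature, then absorbance read at 517 nm. Percent inhibition was calculated from blank and sample absorbances. Ascorbic acid served as reference. Three independent experiments were run, each in triplicate.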
smiles,measurement,value
"O=C1O[C@H]([C@@H](O)CO)C(O)=C1O [Vitamin C, Ascorbic acid]",antioxidant activity,95.1571 ± 0.057 µg/mL
